In ChEMBL document CHEMBL1141320, “Antioxidant flavonoid glycosides from aerial parts of the fern Abacopteris penangiana” (J Nat Prod, 2007) one finds Activity data, which are given here for 13 compounds.

Active and inactive are the calls of the source. The calls are words filed in the database; no cut-off is given here.

This test is described as follows: Antioxidant activity assessed as ABTS radical scavenging activity after 15 mins by TEAC assay. It is filed as functional. In outline: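 ABTS (7 mM in water) oxidized with potassium persulfate (2.45 mM final), kept dark at room temperature 16 h, diluted with water to A734 0.700 ± 0.003. Sample added to diluted ABTS•+ (0–20 µM final); A734 decrease read after 15 min. Triplicate, with solvent blanks. Percent inhibition plotted against concentration alongside Trolox standard; TEAC = Trolox concentration matching antioxidant potential of 1 mM sample.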
Regarding `COc1ccc([C@@H]2C[C@@H](O)c3c(c(C)c(O[C@@H]4O[C@H](CO)[C@@H](O)[C@H](O)[C@H]4O)c(CO)c3O[C@@H]3O[C@H](CO)[C@@H](O)[C@H](O)[C@H]3O)O2)cc1`, the outcome was inactive.
The result for `Cc1c(O[C@@H]2O[C@H](CO)[C@@H](O)[C@H](O)[C@H]2O)c(CO)c(O[C@@H]2O[C@H](CO)[C@@H](O)[C@H](O)[C@H]2O)c2c1O[C@H](c1ccc(O)cc1)C[C@H]2O` reads 1.17 mM.
As for `COCc1c(O)c(C)c2c3c1O[C@@H]1O[C@H](CO)[C@@H](O)[C@H](O)[C@H]1O[C@@H]3C[C@@H](c1ccc(OC)cc1)O2`, the Activity was 1.03 mM.
The result for `O=c1c(O[C@@H]2O[C@H](CO)[C@@H](O)[C@H](O)[C@H]2O)c(-c2ccc(O)c(O)c2)oc2cc(O)cc(O)c12` reads 1.91 mM; that for `O=c1c(O)c(-c2ccc(O)c(O)c2)oc2cc(O)cc(O)c12`, 3.74 mM.
For the compound `Cc1c(O)c(C)c2c3c1O[C@@H]1O[C@H](CO)[C@@H](O)[C@H](O)[C@H]1O[C@@H]3C[C@@H](c1ccc(O)cc1)O2`, the Activity is 1.32 mM.
The result for `COc1ccc([C@@H]2C[C@H]3O[C@H]4[C@H](Oc5c(C)c(O[C@@H]6O[C@H](CO)[C@@H](O)[C@H](O)[C@H]6O)c(C)c(c53)O2)O[C@H](CO)[C@@H](O)[C@@H]4O)cc1` reads “inactive”.
The result for `Cc1c(O)c(C)c2c3c1O[C@@H]1O[C@H](CO)[C@@H](O)[C@H](O)[C@H]1O[C@H]3C[C@@H](c1ccc(O)cc1)O2` reads 1.44 mM.
As to `COc1ccc([C@@H]2C[C@H]3O[C@H]4[C@H](Oc5c(C)c(O)c(C)c(c53)O2)O[C@H](CO)[C@@H](O)[C@@H]4O)cc1`, the Activity was 1.36 mM.
Consider `COc1ccc([C@@H]2C[C@@H](O)c3c(O[C@@H]4O[C@H](CO)[C@@H](O)[C@H](O)[C@H]4O)c(C)c(O[C@@H]4O[C@H](CO)[C@@H](O)[C@H](O)[C@H]4O)c(C)c3O2)cc1`, for which the outcome was inactive.
Consider `COc1ccc([C@@H]2C[C@@H]3O[C@H]4[C@H](Oc5c(C)c(O)c(C)c(c53)O2)O[C@H](CO)[C@@H](O)[C@@H]4O)cc1`, for which the Activity was found to be 1.1 mM.
The result for `O=c1c(O[C@@H]2O[C@H](CO)[C@@H](O)[C@H](O)[C@H]2O)c(-c2ccc(O)cc2)oc2cc(O)cc(O)c12` reads 1.46 mM.
The result for `COCc1c(O)c(C)c2c3c1O[C@@H]1O[C@H](CO)[C@@H](O)[C@H](O)[C@H]1O[C@@H]3C[C@@H](c1ccc(O)cc1)O2` reads 1.51 mM.
